8 compounds from PubChem BioAssay AID588717 (Southern Research Specialized Biocontainment Screening …, 2011) can be followed below.

Records with an inconclusive call do not appear. Calls of active or inactive are those of the source.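 How the source made its calls: active means viability below 80% at one or more tested concentrations; inconclusive means replicate runs disagree on the 80% viability cutoff; inactive means viability above 80% at every tested concentration.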

In general, CC50 refers to the concentration at which the toxic effect on the cells reaches its halfway point. One may read the viability as a read-out of living cells in per cent, often relative to untreated cells.

The first assay deals with Vero E6 viability, CellTiter-Glo luminescence, 72 h. Nature of the assay: viability reduction of Vero E6 cells – cell-based, M1 aminopeptidase campaign, cytotoxicity control for P. falciparum PFM1AAP inhibitor project, dose response (AID 588717).
Conditions: not given
The gist of the method:
(§1)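 Timing: 72 h compound exposure at 37 °C, 5% CO2. System: Vero E6 cells. Amount: 3000 cells/well. Evaluation: % viability relative to DMSO vehicle wells, CC50 via four-parameter fit. Benchmarks: DMSO vehicle-treated cells as reference wells. Detection: ATP-based luminescence with CellTiter-Glo reagent. Dosing: compound series of 10 points in 2-fold steps.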
As to `CC[C@H](C)[C@H](NS(=O)(=O)c1ccc(Br)s1)C(=O)NCc1ccc(C(F)(F)F)cc1`, the CC50 is 28.7 µM.

Tested on in the next assay: not listed separately
The assay is described as above. Particulars: Vero E6 viability, CellTiter-Glo luminescence, 72 h; at 50 µM (top of the series). The gist of the method:
as §1
Background: ATP-based viability assays read luminescence as a measure of living cells.
With `CC[C@H](C)[C@H](NS(=O)(=O)c1cccs1)C(=O)NCc1ccc(F)cc1`, the viability is 95.5% (inactive).

Regarding `CC[C@H](C)[C@H](NC(=O)c1ccc([N+](=O)[O-])cc1)C(=O)NCc1ccccc1`, the viability is 88.9% (inactive).

In the case of `COc1ccc(-c2ccc(S(=O)(=O)N3CCC(C(=O)NCc4ccc5c(c4)OCO5)CC3)s2)cc1`, the viability was 84.2% (inactive).

Take `CC[C@H](C)[C@H](NS(=O)(=O)c1ccc(Br)s1)C(=O)O`: the viability is 104% (inactive).

For `CC[C@H](C)[C@H](NC(=O)c1ccc([N+](=O)[O-])cc1)C(=O)NCc1ccc(C(F)(F)F)cc1`, the viability was 92.2% (inactive).

As for `COc1cccc(-c2ccc(S(=O)(=O)N3CCC(C(=O)NCc4ccc5c(c4)OCO5)CC3)s2)c1`, the viability was 83.4% (inactive).

With `CC[C@H](C)[C@H](NS(=O)(=O)c1ccc(Br)s1)C(=O)NCc1ccc(F)cc1`, the viability is 97% (inactive).
